# In the library only some 2.7% were active in any assay of this set; here they are far more common.
# OXTR potentiator: potentiates the human oxytocin receptor response; P30559; CHO-OTR cells, Fluo-8 calcium fluorescence, potentiator mode; 0% = oxytocin EC15, 100% = EC100; activation, % at 3 µM; hit rate 0.061% among 320,000; AID 2445;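 active = activation above that plate's cutoff, the mean activation of tested compounds plus 3 SD, cut at about 6.6% in these data, passing the limit was not always enough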;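 note: 100% uses oxytocin at 75 nM as the full agonist control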
#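 Measured by – Fluo-8 calcium dye fluorescence · Test system – human OTR in CHO cells · Dosing – one concentration, 3.0 µM compound · Controls – EC15 oxytocin alone as 0%, 75 nM oxytocin as 100% · Evaluation – normalized max/min fluorescence ratio, % activation · Timing – 6 min pre-incubation, 100 s read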
# CHO parental Ca: counter-screen for OX1R antagonists: effect in parental CHO cells; hit rate 0.63% among 330,000; AID 463079; inhibition, % at 5.6 µM; parental CHO-K1, ATP-induced calcium, Fluo-8 fluorescence;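 active = inhibition above that plate's mean sample inhibition plus 3 SD, cut at about 26% in these data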;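 note: 0% = ATP-challenged DMSO wells and 100% = DMSO wells without ATP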
#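 Assay system – parental CHO cells · Reagent – ATP stimulus · Detection – intracellular calcium via Fluo-8 no-wash fluorescent dye · Evaluation – percent inhibition of ATP-evoked calcium rise, normalized to controls · Controls – ATP wells versus no-ATP DMSO wells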
# OX1R antag-1: antagonists of human orexin 1 receptor; O43613; CHO/OX1R cells, Fluo-8 calcium fluorescence, orexin A; inhibition, % at 5 µM; hit rate 0.43% among 330,000;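 active = inhibition above its plate's threshold, mean inhibition of all tested compounds on the plate plus 3 SD, cut at about 37% in these data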;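 note: 0% = orexin A challenge wells and 100% = SB-334867-A antagonist wells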
# V1aR counter: counter-screen for oxytocin receptor agonists: human V1a receptor agonists; P37288; CHO-V1R cells, Fluo-8 calcium fluorescence, agonist mode; 0% DMSO, 100% 3 nM vasopressin; activation, % at 3 µM; hit rate 0.25% among 320,000;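 active = activation above the mean activation of all tested compounds plus 3 SD, per screening run, cut at about 20% in these data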;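 note: signal is peak over basal fluorescence ratio across a 100 second FLIPR read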
# Target sequence (P37288 whole entry, looked up): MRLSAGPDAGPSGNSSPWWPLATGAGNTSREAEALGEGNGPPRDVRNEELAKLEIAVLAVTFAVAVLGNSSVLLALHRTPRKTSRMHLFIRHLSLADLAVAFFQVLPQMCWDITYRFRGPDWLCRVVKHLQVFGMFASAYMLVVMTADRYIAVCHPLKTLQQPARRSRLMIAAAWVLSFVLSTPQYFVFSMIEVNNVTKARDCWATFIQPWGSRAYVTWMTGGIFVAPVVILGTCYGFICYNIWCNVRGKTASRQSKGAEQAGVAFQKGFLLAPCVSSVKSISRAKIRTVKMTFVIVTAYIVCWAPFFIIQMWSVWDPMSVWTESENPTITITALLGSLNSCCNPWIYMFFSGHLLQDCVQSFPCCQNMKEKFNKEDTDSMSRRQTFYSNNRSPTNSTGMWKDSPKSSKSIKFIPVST
# OXTR ag: human OXTR agonism | CHO-OTR cells, Fluo-8 calcium fluorescence; normalized: DMSO 0%, oxytocin 100% | activation, % at 3 µM | hit rate 0.32% among 320,000;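 active = activation above the mean of all tested compounds plus 3 SD, cutoff set per screening run, cut at about 20% in these data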;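 note: peak over basal fluorescence ratio from a 100 s FLIPR kinetic read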
# OX1R antag-2: antagonists of human orexin 1 receptor (OX1R); O43613; OX1R-expressing cells, FRET antagonist read-out; inhibition, % at 6.6 µM; hit rate 1.8% among 330,000; in the data active = inhibition mostly above about 38%, no sharp cut-off; inactive = mostly below about 40%;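 note: 0% = agonist challenge alone and 100% = reference antagonist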
# Numbers without * were called inactive; . = no result shown.
SMILES,OXTR potentiator,CHO parental Ca,OX1R antag-1,V1aR counter,OXTR ag,OX1R antag-2
CC(=O)c1cn(CCOc2ccccc2C)c2ccccc12,-12.3,41.3*,21.6,9.8,7.2,37.2
FC(F)C(F)(F)c1cc(-c2ccc(Cl)cc2)n[nH]1,-19.5,55.5*,73.0*,22.0*,20.6*,1.9
CCOC(=O)N1CCN(C(=O)c2ccc3c(c2)N(Cc2ccccc2)CCS3)CC1,-9.7,-4.6,-43.1,2.0,2.0,2.7
COc1ccc(CNC(=O)CCNS(=O)(=O)c2cccc3nsnc23)cc1,-15.1,-6.1,-14.8,1.4,-0.5,45.6
CCOc1ccccc1OCC(=O)Nc1cccc(S(=O)(=O)N2CCCCCC2)c1,-7.9,-2.9,-2.7,0.8,-1.2,20.4
O=C(Oc1cccnc1)c1ccc([N+](=O)[O-])cc1Cl,-3.1,2.7,1.0,0.4,1.1,18.4
Cc1cccc(NC(=O)C2CCCN(S(=O)(=O)c3ccc4[nH]c(=O)ccc4c3)C2)c1 (configuration not stated),3.3,-11.2,-4.9,-0.8,-0.1,8.4
Cc1ccc(C(=O)NCC(=O)NCCCc2ccccc2)cc1,0.3,-20.1,-23.7,-0.2,-0.6,17.5
COc1cc2c3c(c1)C(C)CC(C)(C)N3C(=O)C2=O (configuration not stated),-1.0,-0.5,-76.9,-1.7,-1.7,43.6*
N=c1oc2cc(O)ccc2cc1C(=O)Nc1ccccn1,-6.8,3.4,5.4,0.4,0.5,83.8*
CC1=C(C)/C(=N\OS(=O)(=O)c2ccccc2)C=CC1=O,-21.5,65.4*,74.4*,13.8,19.3,149.5*
O=C1[C@@H](Oc2ccccc2)[C@@H](c2cnc3ccccc3c2)N1c1ccccc1,.,-10.2,16.7,.,.,40.7*
CN(C)C(=O)c1nc2ccc(Cl)cn2c1CN1CCCC(OCc2ccccc2)C1 (configuration not stated),-4.7,-18.5,-28.1,0.7,-0.1,13.6
Cc1ccc[n+](-c2nc([O-])sc2/C=N/Nc2ccc([N+](=O)[O-])cc2)c1,-4.0,-14.7,-12.7,0.2,0.6,22.9
CC(=O)N1CCOc2ccc(S(=O)(=O)N3CCC(C(=O)NCc4ccccc4)CC3)cc21,-6.9,-11.6,-7.6,0.1,0.8,10.9
Cc1nnc(NC(=O)c2cc(S(=O)(=O)N3CCCCC3)ccc2Cl)s1,-2.0,6.2,-6.5,-0.1,-0.3,9.0
CCn1cc(CN2CCC(n3nccc3NC(=O)CCOc3ccccc3)CC2)c(C)n1,-7.6,-5.1,-0.9,-0.6,0.4,17.7
O=C(Nc1ccncc1)c1ccc(-c2ccccc2)cc1,-15.2,58.3*,47.0*,9.4,12.3,46.3
O=C(NC1CCN(S(=O)(=O)c2ccc(F)cc2)CC1)c1cccc(F)c1,-3.5,-7.1,-29.1,-0.6,-1.1,9.3
COc1ccc(CCN2CCC(Nc3nc4ccccc4n3Cc3ccc(F)cc3)CC2)cc1,-10.8,7.3,5.2,36.8*,45.2*,-1.4
Cc1cc(/C=N/n2cnnc2)c(C)n1-c1ccc(OCc2ccc(Cl)cc2)cc1,-17.5,49.4*,52.1*,13.0,10.4,14.3
O=C(c1ccc(Cl)cc1[N+](=O)[O-])N1CCOCC1,0.1,-2.9,-14.4,0.0,0.3,24.4
COCCCNC1=C(Cl)C(=O)c2ccccc2C1=O,-0.6,-6.6,-1.2,-0.1,-3.3,56.2*
Cn1nc(C(C)(C)C)cc1C(=O)NCc1ccc2c(c1)OCO2,-9.4,47.7*,15.3,10.7,10.6,44.6
O=C(O)c1ccc(Nc2ccc3nonc3c2[N+](=O)[O-])cc1,-10.2,-6.7,9.4,0.1,0.2,57.0*
CSc1nnc2c(n1)OC(c1ccc(C(=O)O)cc1)N(C(C)=O)c1ccccc1-2 (configuration not stated),-0.8,-4.8,-2.7,1.1,1.0,49.6*
CCN(CC)CC(O)COC(c1ccccc1)c1ccccc1 (configuration not stated),-3.7,-2.9,-21.0,-0.6,0.2,5.7
O=C(c1cc2sccc2n1Cc1ccc(F)cc1)N1CCN(c2nc3ccccc3s2)CC1,-17.3,37.1*,25.8,1.0,0.1,37.6

# Compound activity from PubChem BioAssay.
